PHOSPHO1 block: inhibitors of human PHOSPHO1 phosphatase. actives 1.1% (n = 290,000). recombinant PHOSPHO1, absorbance phosphatase assay. inhibition, % at 13.3 µM. AID 1565. Q8TCT1; in the data active = inhibition above about 60%
Target sequence (Q8TCT1 whole entry, looked up): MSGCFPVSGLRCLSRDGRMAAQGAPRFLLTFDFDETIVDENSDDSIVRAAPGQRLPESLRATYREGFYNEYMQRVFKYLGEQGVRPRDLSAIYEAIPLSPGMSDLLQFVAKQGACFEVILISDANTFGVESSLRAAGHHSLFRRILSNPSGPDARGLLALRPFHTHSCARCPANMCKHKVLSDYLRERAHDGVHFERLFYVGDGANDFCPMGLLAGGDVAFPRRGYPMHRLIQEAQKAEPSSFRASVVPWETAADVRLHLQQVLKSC
CHT PAM: allosterically activates the human high affinity choline transporter. AID 488977. B-score at 10 µM. actives 0.49% (n = 310,000). CHT-expressing cells, membrane potential dye, choline EC20; hits give high values; LV-AA mutant CHT in HEK293 cells. Q9GZV3;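 active = initial fluorescence not abnormally high and integrated response B-score, plate-corrected, over 3 SD above library mean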
Hep lipid drop: modulators of hepatic lipid droplet formation; AID 1656; actives 0.4% (n = 240,000); inhibition, % at 6.5 µM; AML12 mouse hepatocytes, oleate lipid droplets, BODIPY imaging;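 active = lipid droplet intensity inhibited by at least 50%, with more than 500 cells counted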
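Assay system: AML12 mouse liver cells | Compound dosing: One dose, 6.5 µM compound | Read-out basis: Droplet intensity reduction, % inhibition | Measured by: Fluorescence imaging, 20x objective, two fields per well | Schedule: Overnight treatment with compound plus oleate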
HSF1 inhib: HSF1 inhibition. NIH3T3-HGL HSE-luciferase, MG132-induced, luminescence 8 h; hits give low values. activity change, negative = inhibition, % at 7.5 µM (by protocol). actives 0.77% (n = 300,000);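 active = more than half of replicate wells show activity change below -50%, luminescence cut by over half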;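 also: luciferase reports HSF-1 transcriptional activity via heat shock element; 0% = median of DMSO wells and -100% = zero luminescence signal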
CHT inh: human CHT choline transport inhibition. CHT-expressing cells, membrane potential dye, choline response; hits give low values. B-score at 10 µM. actives 0.86% (n = 310,000). AID 488975;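 active = B-score over 3 SD under the library average, and starting fluorescence ratio not unusually high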;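 also: choline stimulus applied at its EC90 after an EC20 pre-addition; B-score computed on integrated fluorescence ratio after choline addition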
HSF1 activator: increases HSF-1 driven luciferase reporter signal; NIH3T3-HGL HSF-1 luciferase reporter, MG132, 8 h; 100% = twice DMSO control signal; activation, % at 9 µM; actives 1.7% (n = 300,000);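 active = mean replicate activation of at least 50% with a set share of replicates each reaching 50%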;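 also: 0% = median of the neutral control wells and 100% = twice that signal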
CHT block conf: confirmation of human choline transporter CHT inhibitors. shares compounds with CHT inh. CHT-expressing cells, choline membrane potential dye; LV-to-AA substituted CHT, HEK293 cells. CHT activity remaining % of control (hits give low values), % at 10 µM. actives 70% (n = 2,400). AID 493221;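 active = choline transporter activity left, mean of duplicates at 10 µM, below buffer-only control mean minus 3 SD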;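 also: depolarization triggered by choline at its EC90 following an EC20 pre-addition; 0% = hemicholinium-3 full block and 100% = buffer-only control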
HEK293 MPD ctr: CHT inhibitor counter-screen hit in parental HEK293 cells; AID 493222; actives 4% (n = 2,400); membrane potential ratio readout (active if shifted either direction beyond buffer ±3SD; no single direction) at 10 µM; shares compounds with CHT inh; membrane potential dye, choline response; active = decrease or increase beyond buffer ±3SD;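 also: parental cells lack the transporter so any hit is non-specific; ratio is peak minus trough fluorescence over baseline after EC90 choline challenge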
Starred values were filed as active, the others as inactive. Only some compounds are listed: those with a hit (about 4.9% of all), similar ones and a draw of the others.

What do the screens show for `CCOC(=O)N/N=C/c1ccc(OCCSc2ccc(Cl)cc2)c(OCC)c1`?
PHOSPHO1 block: -33; CHT PAM: inactive; Hep lipid drop: 1; HSF1 inhib: 9; CHT inh: -5*; HSF1 activator: 25; CHT block conf: inactive; HEK293 MPD ctr: inactive

Results for CCC1CCCCN1CCCNC(=O)c1cn(CC)c2ccc(S(=O)(=O)N(C)C3CCCCC3)cc2c1=O (configuration not stated) ?
PHOSPHO1 block: 7; CHT PAM: inactive; Hep lipid drop: -16; HSF1 inhib: -5; CHT inh: -8.3*; HSF1 activator: 3; CHT block conf: 50%*; HEK293 MPD ctr: 2.8*

What do the screens show for `CC(C)OCCCNC(=O)NC(=O)c1ccc(Cl)cc1`?
PHOSPHO1 block: 38; CHT PAM: inactive; Hep lipid drop: 9; HSF1 inhib: 0; CHT inh: inactive; HSF1 activator: 8

How did COC(=O)c1ccc(CSc2nc3ccccc3s2)o1 do in these assays?
PHOSPHO1 block: 38; CHT PAM: inactive; Hep lipid drop: -8; HSF1 inhib: 16; CHT inh: inactive; HSF1 activator: 26

Results for CCCc1nc(NCCO)c(C#N)c2c1CCCC2 ?
PHOSPHO1 block: 22; CHT PAM: inactive; Hep lipid drop: -6; HSF1 inhib: -15; CHT inh: -8*; HSF1 activator: -11; CHT block conf: inactive; HEK293 MPD ctr: inactive

How did CCSCCOC(=O)C1=C(C)N(C)C(=O)NC1c1ccc2c(c1)OCO2 (configuration not stated) do in these assays?
PHOSPHO1 block: -12; CHT PAM: inactive; HSF1 inhib: 2; CHT inh: inactive; HSF1 activator: 0

What do the screens show for `COc1cccc(N(C(=O)c2snc(C(N)=O)c2N)C(C(=O)NCC2CCCO2)c2cccs2)c1` (configuration not stated)?
PHOSPHO1 block: 22; CHT PAM: inactive; Hep lipid drop: -3; HSF1 inhib: 4; CHT inh: inactive; HSF1 activator: 15

Results for O=C(c1cc(-c2ccccn2)nc2ccc(Cl)cc12)N1CCN(CCc2ccccc2)CC1 ?
PHOSPHO1 block: 38; CHT PAM: inactive; HSF1 inhib: -2; CHT inh: inactive; HSF1 activator: 4

How did Cc1ccc(NC2=C(N3CCCCC3)C(=O)c3ccccc3C2=O)cc1 do in these assays?
PHOSPHO1 block: 21; CHT PAM: inactive; HSF1 inhib: 2; CHT inh: inactive; HSF1 activator: -3

Results for O=C(CN(C(=O)CNC(=O)c1ccco1)c1ccc2c(c1)OCO2)NC1CCCCC1 ?
PHOSPHO1 block: -4; CHT PAM: inactive; HSF1 inhib: -5; CHT inh: inactive; HSF1 activator: -1

How did Nc1ncncc1-c1ccc2ccccc2c1 do in these assays?
PHOSPHO1 block: 53; CHT PAM: inactive; Hep lipid drop: 0; HSF1 inhib: -12; CHT inh: inactive; HSF1 activator: 4

What do the screens show for `CN1CCCN(C(=O)c2cc(-c3ccc(Cl)c(Cl)c3Cl)nc3ccccc23)CC1`?
PHOSPHO1 block: 13; CHT PAM: inactive; Hep lipid drop: 1; HSF1 inhib: 0; CHT inh: -8*; HSF1 activator: -17; CHT block conf: inactive; HEK293 MPD ctr: inactive

What do the screens show for `CCOC(=O)c1c(CCl)nc2ccccc2c1C`?
PHOSPHO1 block: 24; CHT PAM: inactive; Hep lipid drop: 6; HSF1 inhib: 0; CHT inh: -8.9*; HSF1 activator: 4; CHT block conf: 68%*; HEK293 MPD ctr: inactive

How did CCOC(=O)c1c(NC(=O)CSc2nnc(-c3ccccc3)o2)sc(C(C)=O)c1C do in these assays?
PHOSPHO1 block: 28; CHT PAM: inactive; Hep lipid drop: -24; HSF1 inhib: 5; CHT inh: inactive; HSF1 activator: 18

How did CCCCOc1ccc(C(=O)NCC(=O)N(C)CC(=O)Nc2ccc(N3CCOCC3)cc2)cc1 do in these assays?
CHT PAM: inactive; HSF1 inhib: 0; CHT inh: inactive; HSF1 activator: -1

How did Cc1cc(C)nc(SCc2cc(=O)c(OC(=O)c3ccc(S(=O)(=O)N4CCCC4)cc3)co2)n1 do in these assays?
PHOSPHO1 block: 1; CHT PAM: inactive; Hep lipid drop: 2; HSF1 inhib: -20; CHT inh: -7.2*; HSF1 activator: -32; CHT block conf: 51%*; HEK293 MPD ctr: inactive

What do the screens show for `COc1ccc(NS(=O)(=O)c2ccc(NC(=O)c3ccccc3Br)cc2)nn1`?
PHOSPHO1 block: -5; CHT PAM: inactive; Hep lipid drop: 5; HSF1 inhib: 6; CHT inh: -8.5*; HSF1 activator: 4; CHT block conf: 19%*; HEK293 MPD ctr: inactive

What do the screens show for `COc1ccc(C(=O)Nc2ccc(S(=O)(=O)Nc3cnc4ccccc4n3)cc2)cc1`?
PHOSPHO1 block: 19; CHT PAM: inactive; Hep lipid drop: 4; HSF1 inhib: -1; CHT inh: inactive; HSF1 activator: -1

Results for CCOc1ccc(C(C)=O)cc1CN1C(=O)NC2(CCCCCC2)C1=O ?
PHOSPHO1 block: 31; CHT PAM: inactive; Hep lipid drop: -5; HSF1 inhib: -4; CHT inh: inactive; HSF1 activator: 12

What do the screens show for `O=C(NC1CCCC1)C(c1cccnc1)N(CCc1ccccc1)C(=O)c1ccco1` (configuration not stated)?
PHOSPHO1 block: 45; CHT PAM: inactive; Hep lipid drop: -7; HSF1 inhib: -1; CHT inh: -6*; HSF1 activator: -9; CHT block conf: 55%*; HEK293 MPD ctr: inactive

How did CCCCN(CCCC)CCNC(=O)c1cn(C)c2ccc(S(=O)(=O)N(C)C3CCCCC3)cc2c1=O do in these assays?
PHOSPHO1 block: 40; CHT PAM: inactive; Hep lipid drop: -19; HSF1 inhib: 0; CHT inh: -6.9*; HSF1 activator: 8; CHT block conf: 32%*; HEK293 MPD ctr: inactive

Results for CCCC(=O)NC(=S)Nc1cccc(NC(=O)c2ccccc2Cl)c1 ?
PHOSPHO1 block: -1; CHT PAM: inactive; Hep lipid drop: -10; HSF1 inhib: 2; CHT inh: -12*; HSF1 activator: 4; CHT block conf: 14%*; HEK293 MPD ctr: inactive

Results for CCC(=O)Nc1ccc2c(c1)OCCO2 ?
PHOSPHO1 block: -19; CHT PAM: inactive; HSF1 inhib: -11; CHT inh: inactive; HSF1 activator: -14

Bioassay records: PubChem, several laboratories
